Laboratory results reported in ChEMBL document CHEMBL1126219, “Acyclic analogues of lipid A: synthesis and biological activities” (J Med Chem, 1992).

How the values were obtained:
Mus musculus [1] = organism: Mus musculus; test: Effective dose against Pseudomonas aeruginosa infection in mice; assay type: functional
Summary of the method: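 B6D2F1 mice made myelosuppressed with cyclophosphamide 200 mg/kg sc on day -4. Compound given iv as Tris salt on day -1. Survival scored over 4 days, groups of 10. ED50 obtained by Probit analysis.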

Mus musculus [2] = organism: Mus musculus; test: Compound was tested for its potency to induce TNF-alpha in murine macrophage cultures in the absence of INF at 10 mg/mL concentration; assay type: functional
Summary of the method: (§1)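 Bone marrow cells from B6D2F1 mouse femurs differentiated 8-10 days at 37 °C, 5% CO2 in DMEM with 10% FCS, 5% horse serum and 20% L929 supernatant (CSF-1). Macrophages at 10⁶ cells/mL adhered 3 h, then incubated overnight without IFN-γ. Washed, exposed 4 h to compound in serum-free medium. Supernatant TNF-α measured by cytotoxicity to actinomycin-D-treated L929 cells, as IU/mL.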

Mus musculus [3] = organism: Mus musculus; test: Compound was tested for its potency to induce TNF-alpha in murine macrophage cultures in the presence of INF at 1 mg/mL concentration; assay type: functional
Summary of the method: (§2)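 Macrophages derived from B6D2F1 mouse bone marrow (8-10 days with L929 supernatant as CSF-1 source), plated at 10⁶ cells/mL. Adherent cells primed overnight with 100 units/mL interferon γ, washed, then incubated 4 h with compound in serum-free medium. TNF-α in supernatants determined by cytotoxicity to actinomycin-D-treated L929 cells, as IU/mL.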

Mus musculus [4] = organism: Mus musculus; test: Compound was tested for its potency to induce TNF-alpha in murine macrophage cultures in the presence of INF at 10 mg/mL concentration; assay type: functional; summary of the method: as §2
Mus musculus [5] = organism: Mus musculus; test: Compound was tested for its potency to induce TNF-alpha in murine macrophage cultures in the absence of INF at 1 mg/mL concentration; assay type: functional; summary of the method: as §1
[6] = The endotoxic potential (LD50) by iv administration and ip administration of galactosamine (400 mg/kg); assay type: ADME, organism-based; conditions: mouse, in vivo
Summary of the method: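 C57BL/6 mice, groups of six. Serial dilutions given i.v. by tail vein (0.2 mL, saline, or isotonic glucose with 1% ethanol) together with galactosamine 400 mg/kg i.p. LD50 calculated by probit analysis from survivors at 1 day.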

Mus musculus [7] = test: Nonspecific resistance against Pseudomonas aeruginosa infection in mice; administration of a single dose (12.5 mg/kg) 1 day prior to infection, group size 10 mice; assay type: functional
Summary of the method: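 B6D2F1 mice given cyclophosphamide 200 mg/kg s.c. on day -4, then a single i.v. dose of 12.5 mg/kg on day -1 (Tris salts). Survival scored after 4 days of observation. Groups of 10 mice.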

CCCCCCCCCCCC(O)CC(=O)NC1C(OC(=O)C[C@@H](NC(=O)CC(O)CCCCCCCCCCC)C(=O)O)OC(CO)C(O)C1OC(=O)CC(O)CCCCCCCCCCC (stereo partly drawn)
ED50 (Mus musculus [1]): 3.1 mg/kg | Activity (Mus musculus [2]): 618 IU ml-1 | Activity (Mus musculus [3]): 2708 IU ml-1 | Activity (Mus musculus [4]): 2768 IU ml-1 | Activity (Mus musculus [5]): 218 IU ml-1 | LD50 [6]: < 0.05 mg/kg | NSR survival rate (Mus musculus [7]): 10

CCCCCCCCCCCC(O)CC(=O)NC1C(OC(=O)CC[C@H](NC(=O)CC(O)CCCCCCCCCCC)C(=O)O)OC(CO)C(O)C1OC(=O)CC(O)CCCCCCCCCCC (stereo partly drawn)
ED50 (Mus musculus [1]): 5.7 mg/kg | Activity (Mus musculus [2]): 576 IU ml-1 | Activity (Mus musculus [3]): 1511 IU ml-1 | Activity (Mus musculus [4]): 3285 IU ml-1 | Activity (Mus musculus [5]): 270 IU ml-1 | LD50 [6]: 0.3 mg/kg | NSR survival rate (Mus musculus [7]): 9

CCCCCCCCCCCC(O)CC(=O)NC1C(OCCCN(CC(=O)O)C(=O)CC(O)CCCCCCCCCCC)OC(CO)C(O)C1OC(=O)CC(O)CCCCCCCCCCC (stereo not drawn)
ED50 (Mus musculus [1]): 1.5 mg/kg | Activity (Mus musculus [2]): 1498 IU ml-1 | Activity (Mus musculus [3]): 920 IU ml-1 | Activity (Mus musculus [4]): 3050 IU ml-1 | Activity (Mus musculus [5]): 523 IU ml-1 | LD50 [6]: 0.1 mg/kg | NSR survival rate (Mus musculus [7]): 10

CCCCCCCCCCCC(O)CC(=O)NC1C(OC(=O)CC[C@@H](NC(=O)CC(O)CCCCCCCCCCC)C(=O)O)OC(CO)C(O)C1OC(=O)CC(O)CCCCCCCCCCC (stereo partly drawn)
ED50 (Mus musculus [1]): 0.3 mg/kg | Activity (Mus musculus [2]): 688 IU ml-1 | Activity (Mus musculus [3]): >2409 IU ml-1 | Activity (Mus musculus [4]): >2409 IU ml-1 | Activity (Mus musculus [5]): 518 IU ml-1 | LD50 [6]: 0.04 mg/kg | NSR survival rate (Mus musculus [7]): 10

CCCCCCCCCCCC(O)CC(=O)NC1C(OCCCN(CC(=O)O)C(=O)CC(O)CCCCCCCCCCC)OC(CO)C(O)C1O (stereo not drawn)
Activity (Mus musculus [2]): 0 IU ml-1 | Activity (Mus musculus [4]): 0 IU ml-1 | LD50 [6]: > 5 mg/kg | NSR survival rate (Mus musculus [7]): 3

CCCCCCCCCCCC(O)CC(=O)NC1C(OC(=O)C[C@H](NC(=O)CC(O)CCCCCCCCCCC)C(=O)O)OC(CO)C(O)C1OC(=O)CC(O)CCCCCCCCCCC (stereo partly drawn)
ED50 (Mus musculus [1]): > 12.5 mg/kg | Activity (Mus musculus [2]): 446 IU ml-1 | Activity (Mus musculus [3]): 25 IU ml-1 | Activity (Mus musculus [4]): 899 IU ml-1 | Activity (Mus musculus [5]): 0 IU ml-1 | LD50 [6]: 1 mg/kg | NSR survival rate (Mus musculus [7]): 8

CCCCCCCCCCCC(O)CC(=O)NC1C(OC(=O)CC[C@H](NC(=O)CC(O)CCCCCCCCCCC)C(=O)O)OC(CO)C(O)C1NC(=O)CC(O)CCCCCCCCCCC (stereo partly drawn)
ED50 (Mus musculus [1]): 1.5 mg/kg | Activity (Mus musculus [2]): 1069 IU ml-1 | Activity (Mus musculus [3]): 294 IU ml-1 | Activity (Mus musculus [4]): 1570 IU ml-1 | Activity (Mus musculus [5]): 175 IU ml-1 | LD50 [6]: 0.2 mg/kg | NSR survival rate (Mus musculus [7]): 8

CCCCCCCCCCCC(O)CC(=O)NC1C(OC(=O)CC[C@@H](NC(=O)CC(O)CCCCCCCCCCC)C(=O)O)OC(CO)C(O)C1NC(=O)CC(O)CCCCCCCCCCC (stereo partly drawn)
ED50 (Mus musculus [1]): > 25 mg/kg | Activity (Mus musculus [2]): 464 IU ml-1 | Activity (Mus musculus [3]): 151 IU ml-1 | Activity (Mus musculus [4]): 609 IU ml-1 | Activity (Mus musculus [5]): 27 IU ml-1 | LD50 [6]: 5.1 mg/kg | NSR survival rate (Mus musculus [7]): 3
